Test: Volume of distribution at steady state in CD-1 mouse at 1 mg/kg, iv and 3 or 5 mg/kg, po
Type: ADME, organism-based
Details: in vivo, read-out: Vdss
Outline: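 Male mice, rats, dogs and cynomolgus monkeys, fasted overnight, fed after dosing. Intravenous dose 1 mg/kg in saline or 12% sulfobutyl ether β-cyclodextrin; oral arm 3 or 5 mg/kg in 0.5% methylcellulose. Steady-state volume derived from plasma concentration−time data; mean ± SD for n = 3, individual values for n = 2.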

SMILES: COc1ccc(Cl)cc1-c1cc(=O)[nH]c(=S)n1CC(N)=O [PF-06282999]
- Vd: 0.9 L/kg

From ChEMBL document CHEMBL3632461 (J Med Chem, 2015)
